According to ChEMBL document CHEMBL1138253, “Cytotoxic and apoptotic activities of novel amino analogues of boswellic acids” (2007):

What was measured:
Type in all cases: functional
HT-29 = test: Cytotoxicity against human HT29 cells at 10 uM after 48 hrs; details: HT-29, 48 h
Method in brief: (§1)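 SRB growth assay. DMSO stock (1 × 10^-2 M) diluted in RPMI-1640 (2 mM glutamine, pH 7.4, 10% FCS, antibiotics). Trypsinized subconfluent cells with >97% viability (trypan blue) seeded at 10^5 cells/ml and grown 24 h, then exposed to compound 48 h at 37 °C, 5% CO2. Fixed with TCA at 4 °C for 1 h, stained with 0.4% SRB, solubilized in 0.01 M Tris pH 10.4, OD read at 540 nm. Run in triplicate; mean of three experiments.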

[1] = Cytotoxicity against human 502713 cells at 10 uM after 48 hrs; details: Homo sapiens, 502713, 48 h; method in brief: as §1
DU-145 = test: Cytotoxicity against human DU145 cells at 10 uM after 48 hrs; details: DU-145, 48 h; method in brief: as §1
SW-620 = test: Cytotoxicity against human SW620 cells at 10 uM after 48 hrs; details: SW-620, 48 h; method in brief: as §1
MCF7 = test: Cytotoxicity against human MCF7 cells at 10 uM after 48 hrs; details: MCF7, 48 h; method in brief: as §1

Row | Compound | inhibition at 10 µM (HT-29) [%] | inhibition at 10 µM [1] [%] | inhibition at 10 µM (DU-145) [%] | inhibition at 10 µM (SW-620) [%] | inhibition at 10 µM (MCF7) [%]
1 | C[C@H]1[C@H](C)CC[C@]2(C)CC[C@]3(C)C(=CC[C@@H]4[C@@]5(C)CC[C@H](O)[C@](C)(C(=O)O)[C@@H]5CC[C@]43C)[C@H]12 | 11 | 18 | 1 | 15 | 18
2 | C[C@H]1[C@H](C)CC[C@]2(C)CC[C@]3(C)C(=CC[C@@H]4[C@@]5(C)CC[C@H](O)[C@](C)(N)[C@@H]5CC[C@]43C)[C@H]12 | 51 | 23 | 16 | 63 | 0
3 | CC(=O)N[C@]1(C)[C@@H]2CC[C@]3(C)[C@H](CC=C4[C@@H]5[C@@H](C)[C@H](C)CC[C@]5(C)CC[C@]43C)[C@@]2(C)CC[C@H]1OC(C)=O | 0 | 7 | 8 | 0 | 57
4 | CC(=O)N[C@@]1(C)[C@@H](OC(C)=O)CC[C@@]2(C)[C@H]1CC[C@]1(C)[C@@H]2CC=C2[C@@H]3[C@@H](C)[C@H](C)CC[C@]3(C)CC[C@]21C | 27 | 0 | 6 | 43 | 2
5 | COC(=O)[C@@]1(C)[C@H](O)CC[C@@]2(C)[C@H]1CC[C@]1(C)[C@@H]2CC=C2[C@@H]3[C@@H](C)[C@H](C)CC[C@]3(C)CC[C@]21C | 0 | 23 | 13 | 0 | 1
6 | COC(=O)[C@@]1(C)C(=O)CC[C@]2(C)[C@H]3C(=O)C=C4[C@@H]5[C@@H](C)[C@H](C)CC[C@]5(C)CC[C@@]4(C)[C@]3(C)CC[C@@H]12 | 5 | 20 | 13 | 2 | 3
7 | CC(=O)O[C@H]1C(=O)[C@@]2(C)[C@H]([C@H](OC(=O)c3ccccc3)[C@]3(O)C[C@H](OC(=O)[C@H](O)[C@@H](NC(=O)c4ccccc4)c4ccccc4)C(C)=C1C3(C)C)[C@]1(OC(C)=O)CO[C@@H]1C[C@@H]2O [PACLITAXEL] | 76 | 26 | 53 | 41 | 46
8 | CCC(=O)N[C@@]1(C)[C@@H](OC(=O)CC)CC[C@@]2(C)[C@H]1CC[C@]1(C)[C@@H]2CC=C2[C@@H]3[C@@H](C)[C@H](C)CC[C@]3(C)CC[C@]21C | 24 | 0 | 11 | 13 | 0
9 | CCCC(=O)N[C@]1(C)[C@@H]2CC[C@]3(C)[C@H](C(=O)C=C4[C@@H]5[C@@H](C)[C@H](C)CC[C@]5(C)CC[C@]43C)[C@@]2(C)CC[C@H]1OC(=O)CCC | 0 | 12 | 0 | 0 | 0
10 | COC(=O)[C@]1(C)[C@@H]2CC[C@]3(C)[C@H](C(=O)C=C4[C@@H]5[C@@H](C)[C@H](C)CC[C@]5(C)CC[C@]43C)[C@@]2(C)CC[C@@H]1O | 3 | 10 | 0 | 11 | 0
11 | CC(=O)O[C@@H]1CC[C@@]2(C)[C@@H](CC[C@]3(C)[C@@H]2C(=O)C=C2[C@@H]4[C@@H](C)[C@H](C)CC[C@]4(C)CC[C@]23C)[C@@]1(C)N=C=O | 0 | 2 | 0 | 0 | 10
12 | CCCC(=O)N[C@@]1(C)[C@@H](OC(=O)CCC)CC[C@@]2(C)[C@H]1CC[C@]1(C)[C@@H]2CC=C2[C@@H]3[C@@H](C)[C@H](C)CC[C@]3(C)CC[C@]21C | 0 | 14 | 0 | 21 | 0
13 | CC(=O)N[C@]1(C)[C@@H]2CC[C@]3(C)[C@H](C(=O)C=C4[C@@H]5[C@@H](C)[C@H](C)CC[C@]5(C)CC[C@]43C)[C@@]2(C)CC[C@H]1OC(C)=O | 0 | 20 | 9 | 0 | 62
14 | COC(=O)[C@]1(C)[C@@H]2CC[C@]3(C)[C@H](CC=C4[C@@H]5[C@@H](C)[C@H](C)CC[C@]5(C)CC[C@]43C)[C@@]2(C)CC[C@@H]1O | 0 | 9 | 0 | 12 | 0
15 | C[C@H]1[C@H](C)CC[C@]2(C)CC[C@]3(C)C(=CC(=O)[C@@H]4[C@@]5(C)CC[C@@H](O)[C@](C)(C(=O)O)[C@@H]5CC[C@]43C)[C@H]12 [11-KETO BOSWELLIC ACID] | 7 | 0 | 0 | 7 | 0
16 | CCC(=O)N[C@]1(C)[C@@H]2CC[C@]3(C)[C@H](CC=C4[C@@H]5[C@@H](C)[C@H](C)CC[C@]5(C)CC[C@]43C)[C@@]2(C)CC[C@H]1OC(=O)CC | 0 | 9 | 8 | 0 | 35
17 | CC(=O)O[C@@H]1CC[C@@]2(C)[C@@H](CC[C@]3(C)[C@@H]2CC=C2[C@@H]4[C@@H](C)[C@H](C)CC[C@]4(C)CC[C@]23C)[C@@]1(C)N=C=O | 22 | 0 | 0 | 0 | 30
18 | CC(=O)O[C@H]1CC[C@@]2(C)[C@@H](CC[C@]3(C)[C@@H]2CC=C2[C@@H]4[C@@H](C)[C@H](C)CC[C@]4(C)CC[C@]23C)[C@@]1(C)C(=O)O | 17 | 12 | 0 | 20 | 15
19 | CO[C@@]12[C@H](COC(N)=O)C3=C(C(=O)C(C)=C(N)C3=O)N1C[C@@H]1N[C@@H]12 [MITOMYCIN] | 63 | 84 | 56 | 67 | 78
20 | COC(=O)[C@@]1(C)[C@H](O)CC[C@@]2(C)[C@H]1CC[C@]1(C)[C@@H]2C(=O)C=C2[C@@H]3[C@@H](C)[C@H](C)CC[C@]3(C)CC[C@]21C | 0 | 19 | 12 | 1 | 0
21 | CC(=O)O[C@@H]1CC[C@@]2(C)[C@@H](CC[C@]3(C)[C@@H]2CC=C2[C@@H]4[C@@H](C)[C@H](C)CC[C@]4(C)CC[C@]23C)[C@@]1(C)C(=O)O | 36 | 20 | 0 | 5 | 0
22 | CC(=O)O[C@H]1CC[C@@]2(C)[C@@H](CC[C@]3(C)[C@@H]2C(=O)C=C2[C@@H]4[C@@H](C)[C@H](C)CC[C@]4(C)CC[C@]23C)[C@@]1(C)N=C=O | 5 | 0 | 0 | 20 | 9
23 | C[C@H]1[C@H](C)CC[C@]2(C)CC[C@]3(C)C(=CC(=O)[C@@H]4[C@@]5(C)CC[C@H](O)[C@](C)(N)[C@@H]5CC[C@]43C)[C@H]12 | 0 | 0 | 0 | 7 | 17
24 | CC(=O)O[C@H]1CC[C@@]2(C)[C@@H](CC[C@]3(C)[C@@H]2CC=C2[C@@H]4[C@@H](C)[C@H](C)CC[C@]4(C)CC[C@]23C)[C@@]1(C)N=C=O | 2 | 3 | 18 | 6 | 50
25 | C[C@H]1[C@H](C)CC[C@]2(C)CC[C@]3(C)C(=CC[C@@H]4[C@@]5(C)CC[C@@H](O)[C@](C)(C(=O)O)[C@@H]5CC[C@]43C)[C@H]12 [BOSWELLIC ACID] | 15 | 24 | 0 | 2 | 18
26 | CC(=O)O[C@@H]1CC[C@@]2(C)[C@@H](CC[C@]3(C)[C@@H]2C(=O)C=C2[C@@H]4[C@@H](C)[C@H](C)CC[C@]4(C)CC[C@]23C)[C@@]1(C)C(=O)O [AKBA] | 24 | 8 | 10 | 2 | 12
27 | COC(=O)[C@@]1(C)C(=O)CC[C@]2(C)[C@H]3CC=C4[C@@H]5[C@@H](C)[C@H](C)CC[C@]5(C)CC[C@@]4(C)[C@]3(C)CC[C@@H]12 | 12 | 27 | 12 | 3 | 0
28 | CC(=O)O[C@H]1CC[C@@]2(C)[C@@H](CC[C@]3(C)[C@@H]2C(=O)C=C2[C@@H]4[C@@H](C)[C@H](C)CC[C@]4(C)CC[C@]23C)[C@@]1(C)C(=O)O | 19 | 23 | 0 | 0 | 21
